According to ChEMBL document CHEMBL1128301, “Cephalosporin derivatives of doxorubicin as prodrugs for activation by monoclonal antibody-beta-lactamase conjugates” (J Med Chem, 1995):

Columns and labels:
Assay type in all cases: functional, cell-based
H2981 cell line [1] = test: Concentration resulting in 50% incorporation of [3H]thymidine compared to untreated control cells on H2981 human lung adenocarcinoma cells in the absence of Enterobacter cloacae P99 beta-lactamase (ECIbL); conditions: H2981, 1 h
Method in brief: (§1)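 H2981 cells in IMDM/10% FBS were seeded at 4000 or 8000 per well and left 18 h at 37 °C. Drug, ±EClbL, was given in RPMI/10% FBS over a concentration range for 1 h at 37 °C, then washed off and cells kept 18 h. [³H]thymidine (1 μCi/well) was pulsed 6 h (8000 cells) or 18 h (4000 cells).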

H2981 cell line [2] = test: Concentration resulting in 50% incorporation of [3H]thymidine compared to untreated control cells on H2981 human lung adenocarcinoma cells in the presence of 10 ug/mL Enterobacter cloacae P99 beta-lactamase (ECIbL); conditions: H2981, 1 h; method in brief: as §1
H2981 cell line [3] = test: Concentration resulting in 50% incorporation of [3H]thymidine compared to untreated control cells on H2981 human lung adenocarcinoma cells in the presence of doxorubicin; conditions: H2981, 1 h; method in brief: as §1
H2981 cell line [4] = test: Enterobacter cloacae P99 beta-lactamase (ECIbL) enzyme concentration required to achieve an IC50 value of compound on H2981 lung adenocarcinoma cells; conditions: Homo sapiens
Method in brief: (§2)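 H2981 cells were plated at 4000 or 8000/well and allowed to adhere 18 h at 37 °C. Prodrug was held fixed at 1 μM while β-lactamase was titrated. After 1 h at 37 °C, cells were washed and incubated 18 h. A [³H]thymidine pulse (1 μCi/well) followed, 6 h or 18 h depending on seeding.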

H2981 cell line [5] = test: Escherichia coli TEM-1 beta-lactamase (ECbL) enzyme concentration required to achieve an IC50 value of compound on H2981 lung adenocarcinoma cells; conditions: Homo sapiens; method in brief: as §2
H2981 cell line [6] = test: Bacillus cereus beta-lactamase (BCbL) enzyme concentration required to achieve an IC50 value of compound on H2981 lung adenocarcinoma cells; conditions: Homo sapiens; method in brief: as §2
H2981 cell line [7] = test: Cytotoxicity on H2981 Human lung adenocarcinoma cells.; method in brief: as §1

IC50 (H2981 cell line [1]) | IC50 (H2981 cell line [2]) | IC50 (H2981 cell line [3]) | IC50 (H2981 cell line [4]) | IC50 (H2981 cell line [5]) | IC50 (H2981 cell line [6]) | Compound | IC50 (H2981 cell line [7])
2500 nM | 450 nM | 460 nM | 0.13 nM | 1.13 nM | 1.58 nM | COc1cccc2c1C(=O)c1c(O)c3c(c(O)c1C2=O)C[C@@](O)(C(=O)CO)C[C@@H]3OC1CC(NC(=O)OCC2=C(C(=O)O)N3C(=O)[C@@H](NC(=O)CSC4OC(CO)C(O)C(O)C4O)[C@H]3SC2)C(O)C(C)O1 (some centres not stated) | 
21900 nM | 470 nM | 480 nM | 0.039 nM | 6.5 nM | 1.13 nM | COc1cccc2c1C(=O)c1c(O)c3c(c(O)c1C2=O)C[C@@](O)(C(=O)CO)C[C@@H]3OC1CC(NC(=O)OCC2=C(C(=O)O)N3C(=O)[C@@H](NC(=O)CCCC(=O)O)[C@H]3SC2)C(O)C(C)O1 (some centres not stated) | 
7400 nM | 750 nM | 550 nM | 0.012 nM | 0.68 nM | 0.25 nM | COc1cccc2c1C(=O)c1c(O)c3c(c(O)c1C2=O)C[C@@](O)(C(=O)CO)C[C@@H]3OC1CC(NC(=O)OCC2=C(C(=O)O)N3C(=O)[C@@H](NC(=O)Cc4ccccc4)[C@H]3SC2)C(O)C(C)O1 (some centres not stated) | 
10300 nM | 550 nM | 560 nM | 0.024 nM | 0.25 nM | 0.21 nM | COc1cccc2c1C(=O)c1c(O)c3c(c(O)c1C2=O)C[C@@](O)(C(=O)CO)C[C@@H]3OC1CC(NC(=O)OCC2=C(C(=O)O)N3C(=O)[C@@H](NC(=O)Cc4cccs4)[C@H]3SC2)C(O)C(C)O1 (some centres not stated) | 
8200 nM | 430 nM | 460 nM | 9.86 nM | 185 nM | 24.9 nM | COc1cccc2c1C(=O)c1c(O)c3c(c(O)c1C2=O)C[C@@](O)(C(=O)CO)C[C@@H]3OC1CC(NC(=O)OCC2=C(C(=O)O)N3C(=O)[C@@H](N)[C@H]3SC2)C(O)C(C)O1 (some centres not stated) | 
14800 nM | 470 nM | 560 nM | 5.65 nM | 22.7 nM | 0.39 nM | COc1cccc2c1C(=O)c1c(O)c3c(c(O)c1C2=O)C[C@@](O)(C(=O)CO)C[C@@H]3OC1CC(NC(=O)OCC2=C(C(=O)O)N3C(=O)[C@@H](NC(=O)C(c4ccccc4)S(=O)(=O)O)[C@H]3SC2)C(O)C(C)O1 (some centres not stated) | 
 |  |  |  |  |  | COc1cccc2c1C(=O)c1c(O)c3c(c(O)c1C2=O)C[C@@](O)(C(=O)CO)C[C@@H]3O[C@H]1C[C@H](N)[C@H](O)[C@H](C)O1 [DOXORUBICIN] | 500 nM
